Reference: article PMC6750927 (Science Advances, 2019)
pIC50, pKd: −log10 of the molar value. One block for each compound: values may come before it.

Experiments:
[1] = molecular target: Hsp90-Cdc37 PPI (Homo sapiens, UniProt P07900); test: Hsp90-Cdc37 HTRF assay; format: binding; settings: dose-dependent
Method in brief: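 His-tagged Hsp90 and GST-tagged Cdc37 premixed at 80 nM final in PBS with 200 mM KF, pH 7.4. Twofold dilutions of test compound (seven concentrations) added for 1 h at 37°C. HTRF read at excitation 320 nm, emission 665 and 620 nm; ratio = (665/620) × 10,000. n = 3 wells, from three independent experiments.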

[2] = molecular target: Hsp90 ATP binding site (Homo sapiens, UniProt P07900); test: ATP binding site competitive FP assay
Method in brief: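 Competition for the Hsp90 ATP site by fluorescence polarization with a fluorescein isothiocyanate–geldanamycin probe. Read at excitation 485 nm and emission 535 nm. Inhibition rate derived by a previously reported method. n = 3 wells, from three independent experiments.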

[3] = molecular target: Hsp90 ATPase activity (Homo sapiens, UniProt P07900); test: Hsp90 ATPase assay; format: biochemical
Method in brief: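 Hsp90 ATPase measured with an ADP Hunter Plus kit at 37°C. Compound, Hsp90 (5 μM as added) and ATP (100 μM as added) combined in equal parts for 1 h. Background taken without protein or compound; protein alone set as 100% activity. n = 3 wells, from three independent experiments.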

[4] = molecular target: Cdc37 Q208A mutant (UniProt Q16543); test: ITC
[5] = molecular target: Cdc37 R246A mutant (UniProt Q16543); test: ITC
[6] = molecular target: Cdc37, wild type (UniProt Q16543); test: ITC
Chain of Cdc37, wild type (Q16543 whole entry): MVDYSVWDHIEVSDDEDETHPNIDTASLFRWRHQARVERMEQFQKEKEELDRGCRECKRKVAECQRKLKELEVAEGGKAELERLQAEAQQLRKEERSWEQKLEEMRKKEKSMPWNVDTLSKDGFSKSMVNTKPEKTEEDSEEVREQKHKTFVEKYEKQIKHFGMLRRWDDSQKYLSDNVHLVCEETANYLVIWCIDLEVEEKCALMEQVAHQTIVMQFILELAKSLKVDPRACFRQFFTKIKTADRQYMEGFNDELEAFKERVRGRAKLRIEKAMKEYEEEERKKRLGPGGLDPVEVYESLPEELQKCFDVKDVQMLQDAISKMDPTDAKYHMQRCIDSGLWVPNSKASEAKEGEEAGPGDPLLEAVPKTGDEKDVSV

Chain of Cdc37 Q208A mutant (Q16543 whole entry Q208A): as the sequence (Q16543 whole entry) above, with Q208A counted along it
Chain of Cdc37 R246A mutant (Q16543 whole entry R246A): as the sequence (Q16543 whole entry) above, with R246A counted along it

inhibition of Hsp90-Cdc37 binding (IC50) [1]: no activity | pIC50 [2]: 7.92 | pIC50 [3]: 6.80
Compound: CC(C)c1cc(C(=O)N2Cc3ccc(CN4CCN(C)CC4)cc3C2)c(O)cc1O [AT13387]

pKd [4]: 5.45 | pKd [5]: 5.22 | pKd [6]: 5.66
Compound: Heat shock protein 90 (Hsp90), wild type, His-tagged (from UniProt P07900 1-732) (natural protein)

pKd [6]: 5.05
Compound: Hsp90 R46A mutant (from UniProt P07900 1-732) (natural protein)

pKd [6]: 5.16
Compound: Hsp90 Y61A mutant (from UniProt P07900 1-732) (natural protein)
